The structures appear in SMILES notation.

Series [1] addresses T1, Calcitonin gene-related peptide type 1 receptor (Homo sapiens, UniProt O60894+Q16602). As to the kind of experiment: Displacement of [125I]CGRP from CGRP receptor in human SK-N-MC cells. It counts as cell-based. The essentials:
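Radioligand competition binding in human neuroblastoma SK-N-MC cells, which endogenously express CGRP receptor of identical sequence to the cloned human receptor. IC50 determined from compound competition for the radioligand.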

In series [2] the target is T1, Calcitonin gene-related peptide type 1 receptor. In words: Antagonist activity at CGRP receptor in human SK-N-MC cells assessed as inhibition of CGRP-stimulated formation of cyclic AMP. Format: functional, cell-based.
Another series deals with Cytochrome P450 3A4 (Homo sapiens, UniProt P08684). In words: Inhibition of CYP3A4. Format: ADME.
A short description of series [3]: Metabolic stability of the compound in rat liver microsomes assessed as compound remaining at 3 uM after 10 mins. Conditions: read-out: Stability. It counts as ADME, Microsome. In general terms: Microsomes from liver hold many membrane-bound enzymes, among them those of drug oxidation.
A short description of series [4]: Inhibition of CGRP-induced dilation in potassium chloride pre-contracted ex vivo migraine model of human intracranial artery rings.
A further series has as its target Cytochrome P450 2C19 (Homo sapiens, UniProt P33261). In words: Inhibition of recombinant CYP2C19. It counts as ADME.
Series [5] can be described thus: Metabolic stability of the compound in human liver microsomes assessed as compound remaining at 3 uM after 10 mins. It counts as ADME, Microsome. The following applies: read-out: Stability.
The next series deals with T2, Cytochrome P450 1A2 (Homo sapiens, UniProt P05177).
T2 sequence (P05177 whole entry): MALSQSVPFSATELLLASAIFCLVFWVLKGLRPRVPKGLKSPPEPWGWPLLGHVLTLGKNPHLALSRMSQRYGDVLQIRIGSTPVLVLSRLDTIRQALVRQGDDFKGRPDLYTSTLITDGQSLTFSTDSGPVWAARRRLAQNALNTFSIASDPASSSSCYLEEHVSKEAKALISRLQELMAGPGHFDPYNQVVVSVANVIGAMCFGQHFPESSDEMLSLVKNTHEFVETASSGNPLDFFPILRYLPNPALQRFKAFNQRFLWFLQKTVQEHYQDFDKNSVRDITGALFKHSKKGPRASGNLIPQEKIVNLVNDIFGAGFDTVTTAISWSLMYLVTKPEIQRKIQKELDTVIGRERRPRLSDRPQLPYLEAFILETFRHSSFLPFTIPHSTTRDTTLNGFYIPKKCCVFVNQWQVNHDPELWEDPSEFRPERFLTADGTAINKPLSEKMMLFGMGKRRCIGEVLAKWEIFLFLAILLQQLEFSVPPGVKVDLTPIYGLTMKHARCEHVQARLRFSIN
In words: Inhibition of recombinant CYP1A2. It counts as ADME.

A further series concerns the target Cytochrome P450 2C9 (Homo sapiens, UniProt P11712). In words: Inhibition of recombinant CYP2C9. Format: ADME.
In series [6] the target is cytochrome P450 (isoform not stated) (Homo sapiens, UniProt P04798+P05177+P05181+P08684+P10632+P10635+P11509+P11712+P13584+P20813+P20815+P20853+P24462+P24903+P33260+P33261+P51589+P78329+P98187+Q02928+Q08477+Q16678+Q16696+Q5TCH4+Q6VVX0+Q7Z449+Q8TAV3+Q96SQ9+Q9HB55). In words: Inhibition of cytochrome P450. It counts as ADME.

T1 sequence (Q16602 whole entry, one chain of several): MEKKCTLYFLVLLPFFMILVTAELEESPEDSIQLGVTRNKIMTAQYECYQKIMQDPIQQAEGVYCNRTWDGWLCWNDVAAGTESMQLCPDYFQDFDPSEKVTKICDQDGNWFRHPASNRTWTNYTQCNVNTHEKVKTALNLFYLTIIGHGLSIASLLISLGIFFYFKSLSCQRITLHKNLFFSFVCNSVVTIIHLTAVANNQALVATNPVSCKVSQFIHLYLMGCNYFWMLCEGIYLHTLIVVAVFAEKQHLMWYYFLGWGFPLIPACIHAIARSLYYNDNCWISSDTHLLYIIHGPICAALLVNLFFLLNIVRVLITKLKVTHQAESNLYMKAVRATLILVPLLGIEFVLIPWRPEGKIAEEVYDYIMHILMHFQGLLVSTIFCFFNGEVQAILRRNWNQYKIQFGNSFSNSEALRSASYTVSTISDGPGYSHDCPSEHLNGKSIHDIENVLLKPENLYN
Chain of Cytochrome P450 3A4 (P08684 whole entry): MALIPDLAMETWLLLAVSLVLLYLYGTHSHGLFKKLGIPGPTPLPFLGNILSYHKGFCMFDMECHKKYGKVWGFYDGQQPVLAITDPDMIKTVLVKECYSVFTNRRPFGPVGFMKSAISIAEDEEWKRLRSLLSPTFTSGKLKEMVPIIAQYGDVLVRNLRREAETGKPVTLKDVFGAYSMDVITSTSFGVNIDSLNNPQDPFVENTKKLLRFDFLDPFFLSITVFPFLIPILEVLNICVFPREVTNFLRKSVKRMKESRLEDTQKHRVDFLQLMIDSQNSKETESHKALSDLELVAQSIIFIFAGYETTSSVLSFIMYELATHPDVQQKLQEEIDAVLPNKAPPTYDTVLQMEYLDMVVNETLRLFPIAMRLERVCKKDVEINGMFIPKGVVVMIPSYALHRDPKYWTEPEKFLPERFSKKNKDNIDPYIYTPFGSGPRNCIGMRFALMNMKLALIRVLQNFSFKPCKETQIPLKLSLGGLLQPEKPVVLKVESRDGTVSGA
Chain of Cytochrome P450 2C9 (P11712 whole entry, canonical isoform): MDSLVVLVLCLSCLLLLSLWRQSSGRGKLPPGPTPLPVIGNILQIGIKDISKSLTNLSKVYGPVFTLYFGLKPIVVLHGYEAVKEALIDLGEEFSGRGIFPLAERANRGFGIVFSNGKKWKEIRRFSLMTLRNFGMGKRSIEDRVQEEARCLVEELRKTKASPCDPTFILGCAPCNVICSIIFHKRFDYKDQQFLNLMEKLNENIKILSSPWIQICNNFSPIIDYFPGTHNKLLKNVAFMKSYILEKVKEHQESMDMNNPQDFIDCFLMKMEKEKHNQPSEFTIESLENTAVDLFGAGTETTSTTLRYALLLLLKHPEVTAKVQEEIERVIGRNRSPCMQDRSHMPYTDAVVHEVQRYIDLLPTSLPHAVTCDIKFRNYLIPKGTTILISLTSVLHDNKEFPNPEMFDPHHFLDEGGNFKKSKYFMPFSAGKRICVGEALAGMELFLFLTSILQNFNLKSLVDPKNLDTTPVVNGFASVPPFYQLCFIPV
Chain of Cytochrome P450 2C19 (P33261 whole entry): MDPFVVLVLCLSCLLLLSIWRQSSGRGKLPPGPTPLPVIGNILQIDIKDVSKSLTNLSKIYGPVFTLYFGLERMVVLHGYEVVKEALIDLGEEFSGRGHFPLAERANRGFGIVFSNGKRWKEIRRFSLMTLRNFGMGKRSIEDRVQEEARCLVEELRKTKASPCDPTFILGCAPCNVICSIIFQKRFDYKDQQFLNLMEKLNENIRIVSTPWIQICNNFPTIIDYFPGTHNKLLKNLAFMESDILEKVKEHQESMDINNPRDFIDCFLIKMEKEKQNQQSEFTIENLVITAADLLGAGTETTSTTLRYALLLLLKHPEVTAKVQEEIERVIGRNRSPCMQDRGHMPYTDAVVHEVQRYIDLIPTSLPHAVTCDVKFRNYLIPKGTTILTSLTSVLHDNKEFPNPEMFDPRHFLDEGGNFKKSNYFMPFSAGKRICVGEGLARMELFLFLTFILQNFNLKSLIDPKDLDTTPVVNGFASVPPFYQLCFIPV

With `O=C(N[C@H](Cc1csc2ccccc12)C(=O)N1CCC(N2CCCCC2)CC1)N1CCC2(CC1)N=C(C1CCCCC1)NC2=O`, the IC50 in series [1] was determined as 8500 nM.

With `O=C(N[C@H](Cc1csc2ccccc12)C(=O)N1CCC(N2CCCCC2)CC1)N1CCC2(CC1)C(=O)NCN2c1ccccc1`, the IC50 in [1] amounted to 330 nM.

Turning to `O=C(N[C@H](Cc1csc2ccccc12)C(=O)N1CCC(N2CCCCC2)CC1)N1CCC(N2Cc3ccccc3NC2=O)CC1`, the IC50 in series [1] stood at 3 nM.

Turning to `CN1c2ccccc2C(=O)NC12CCN(C(=O)N[C@H](Cc1csc3ccccc13)C(=O)N1CCC(N3CCCCC3)CC1)CC2`, in [1], the IC50 was 860 nM.

For the compound `O=C(N[C@H](Cc1csc2ccccc12)C(=O)N1CCC(N2CCCCC2)CC1)N1CCC2(CC1)C(=O)Nc1ccccc12`, in [1], the IC50 came out at 170 nM.

Turning to `O=C1CC2(CCN(C(=O)N[C@H](Cc3csc4ccccc34)C(=O)N3CCC(N4CCCCC4)CC3)CC2)c2ccccc2N1`, the IC50 in series [1] stood at 23 nM. Also, in [2], the EC50 was 12 nM.

`O=C(N[C@H](Cc1csc2ccccc12)C(=O)N1CCC(N2CCCCC2)CC1)N1CCC(n2c(=O)[nH]c3ccccc32)CC1`: in series [1], the IC50 was found to be 9 nM.

For `O=C1Cc2ccccc2C2(CCN(C(=O)N[C@H](Cc3csc4ccccc34)C(=O)N3CCC(N4CCCCC4)CC3)CC2)N1`, the IC50 in series [1] worked out at 29 nM. For the same compound, the EC50 in series [2] stood at 15 nM.

As to `O=C1Nc2ccccc2C2(CCN(C(=O)N[C@H](Cc3csc4ccccc34)C(=O)N3CCC(N4CCCCC4)CC3)CC2)N1`, the half-inhibitory concentration (IC50) at Cytochrome P450 3A4 is 100 nM; at Cytochrome P450 2C19, over 40000 nM; in series [1], 5 nM; on Cytochrome P450 1A2, over 40000 nM; on Cytochrome P450 2C9, over 40000 nM. Also, the remaining at 10 min, 3 µM came out at 100% in [3] and 82% in [5]. The values for the EC50 in series [4] and in [2] were 32 nM and 3 nM, respectively.

Turning to `O=C1Nc2ccccc2C2(CCN(C(=O)N[C@H](Cc3csc4ccccc34)C(=O)N3CCC(N4CCCCC4)CC3)CC2)O1`, the IC50 on Cytochrome P450 3A4 was under 1000 nM; in series [6], over 40000 nM; in [1], 20 nM. The EC50 in series [4] is 19 nM; in series [2], 31 nM.

Take `O=C(N[C@H](Cc1csc2ccccc12)C(=O)N1CCC(C2CCNCC2)CC1)N1CCC(n2c(=O)[nH]c3ccccc32)CC1`: the IC50 in series [1] amounted to 4 nM.

Regarding `O=C(N[C@H](Cc1csc2ccccc12)C(=O)N1CCC(N2CCCCC2)CC1)N1CCC2(CC1)N=C(c1ccccc1)NC2=O`, the IC50 is under 1000 nM at Cytochrome P450 3A4, over 40000 nM in [6] and 20 nM in series [1]. Further, the results for the concentration for a half-maximal effect (EC50) in series [4] and in series [2] were 63 nM and 13 nM, respectively.

Consider `O=C(N[C@H](Cc1csc2ccccc12)C(=O)N1CCC(N2CCCCC2)CC1)N1CCC2(CC1)N=C(c1ccncc1)NC2=O`, for which the IC50 in series [1] was determined as 1400 nM.

As for `O=C(N[C@H](Cc1csc2ccccc12)C(=O)N1CCC(N2CCCCC2)CC1)N1CCC2(CC1)N=C(c1cccnc1)NC2=O`, in [1], the IC50 was found to be 210 nM.

On to `O=C1NCC2(CCN(C(=O)N[C@H](Cc3csc4ccccc34)C(=O)N3CCC(N4CCCCC4)CC3)CC2)c2ccccc21`, for which the IC50 in series [1] is 150 nM. In addition, the EC50 in series [2] amounted to 130 nM.

A word on the IC50: it is the concentration needed to halve the response being measured. In general, EC50 refers to the concentration that produces a half-maximal response.

These data come from ChEMBL document CHEMBL2057200, “Design and synthesis of potent antagonists containing rigid spirocyclic privileged structures for the CGRP receptor” (Bioorg Med Chem Lett, 2012).
